# Results as given in ChEMBL document CHEMBL3286292, “Synthesis and antimicrobial activity of amine linked bis- and tris-heterocycles” (2014).
# Active and inactive are the calls of the source. The rule behind the calls is not given here.
# Key:
# Format in all cases: functional
# Staphylococcus aureus [1] = experiment: Antibacterial activity against Staphylococcus aureus assessed as growth inhibition at 25 ug/well after 24 hrs by agar well diffusion method; settings: for zone of inhibition at 25 µg/disc: read-out: DIZ
# In short: (§1)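 Agar well diffusion on […] swabbed with a 24 h broth culture. Samples were dissolved in DMSO and loaded at three per-well amounts into 6 mm wells. Incubation was 37 °C for 24 h, then inhibition zone diameter was read in mm. DMSO served as the negative control. Runs were in duplicate and averaged.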
# Staphylococcus aureus [2] = experiment: Antibacterial activity against Staphylococcus aureus assessed as growth inhibition at 50 ug/well after 24 hrs by agar well diffusion method; settings: for zone of inhibition at 50 µg/disc: read-out: DIZ; in short: as §1
# Staphylococcus aureus [3] = experiment: Antibacterial activity against Staphylococcus aureus assessed as growth inhibition at 100 ug/well after 24 hrs by agar well diffusion method; settings: for zone of inhibition at 100 µg/disc: read-out: DIZ; in short: as §1
# Bacillus subtilis [4] = experiment: Antibacterial activity against Bacillus subtilis assessed as growth inhibition at 25 ug/well after 24 hrs by agar well diffusion method; settings: for zone of inhibition at 25 µg/disc: read-out: DIZ; in short: as §1
# Bacillus subtilis [5] = experiment: Antibacterial activity against Bacillus subtilis assessed as growth inhibition at 50 ug/well after 24 hrs by agar well diffusion method; settings: for zone of inhibition at 50 µg/disc: read-out: DIZ; in short: as §1
# Bacillus subtilis [6] = experiment: Antibacterial activity against Bacillus subtilis assessed as growth inhibition at 100 ug/well after 24 hrs by agar well diffusion method; settings: for zone of inhibition at 100 µg/disc: read-out: DIZ; in short: as §1
# Pseudomonas aeruginosa [7] = experiment: Antibacterial activity against Pseudomonas aeruginosa assessed as growth inhibition at 25 ug/well after 24 hrs by agar well diffusion method; settings: for zone of inhibition at 25 µg/disc: read-out: DIZ; in short: as §1
# Pseudomonas aeruginosa [8] = experiment: Antibacterial activity against Pseudomonas aeruginosa assessed as growth inhibition at 50 ug/well after 24 hrs by agar well diffusion method; settings: for zone of inhibition at 50 µg/disc: read-out: DIZ; in short: as §1
# Pseudomonas aeruginosa [9] = experiment: Antibacterial activity against Pseudomonas aeruginosa assessed as growth inhibition at 100 ug/well after 24 hrs by agar well diffusion method; settings: for zone of inhibition at 100 µg/disc: read-out: DIZ; in short: as §1
# Klebsiella pneumoniae [10] = experiment: Antibacterial activity against Klebsiella pneumoniae assessed as growth inhibition at 25 ug/well after 24 hrs by agar well diffusion method; settings: for zone of inhibition at 25 µg/disc: read-out: DIZ; in short: as §1
# Klebsiella pneumoniae [11] = experiment: Antibacterial activity against Klebsiella pneumoniae assessed as growth inhibition at 50 ug/well after 24 hrs by agar well diffusion method; settings: for zone of inhibition at 50 µg/disc: read-out: DIZ; in short: as §1
# Klebsiella pneumoniae [12] = experiment: Antibacterial activity against Klebsiella pneumoniae assessed as growth inhibition at 100 ug/well after 24 hrs by agar well diffusion method; settings: for zone of inhibition at 100 µg/disc: read-out: DIZ; in short: as §1
# Aspergillus niger [13] = experiment: Antifungal activity against Aspergillus niger assessed as inhibition of spore germination at 25 ug/well after 48 hrs by agar well diffusion method; settings: for zone of inhibition at 25 µg/disc: read-out: DIZ
# In short: (§2)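 Well diffusion using 6 mm bored wells loaded with DMSO solutions at three per-well amounts, with a DMSO negative control. Plates were held at 28 °C for 48 h, then zone of inhibition diameter was measured in mm. Runs were in duplicate and averaged.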
# Aspergillus niger [14] = experiment: Antifungal activity against Aspergillus niger assessed as inhibition of spore germination at 50 ug/well after 48 hrs by agar well diffusion method; settings: for zone of inhibition at 50 µg/disc: read-out: DIZ; in short: as §2
Compound,growth inhibition (GI) (Staphylococcus aureus [1]),growth inhibition (GI) (Staphylococcus aureus [2]),growth inhibition (GI) (Staphylococcus aureus [3]),growth inhibition (GI) (Bacillus subtilis [4]),growth inhibition (GI) (Bacillus subtilis [5]),zone of inhibition at 100 µg/disc (Bacillus subtilis [6]) [mm],growth inhibition (GI) (Pseudomonas aeruginosa [7]),growth inhibition (GI) (Pseudomonas aeruginosa [8]),growth inhibition (GI) (Pseudomonas aeruginosa [9]),growth inhibition (GI) (Klebsiella pneumoniae [10]),zone of inhibition at 50 µg/disc (Klebsiella pneumoniae [11]) [mm],zone of inhibition at 100 µg/disc (Klebsiella pneumoniae [12]) [mm],growth inhibition (GI) (Aspergillus niger [13]),zone of inhibition at 50 µg/disc (Staphylococcus aureus [2]) [mm],zone of inhibition at 100 µg/disc (Staphylococcus aureus [3]) [mm],zone of inhibition at 25 µg/disc (Bacillus subtilis [4]) [mm],zone of inhibition at 50 µg/disc (Bacillus subtilis [5]) [mm],zone of inhibition at 25 µg/disc (Klebsiella pneumoniae [10]) [mm],zone of inhibition at 25 µg/disc (Aspergillus niger [13]) [mm],zone of inhibition at 50 µg/disc (Aspergillus niger [14]) [mm],also measured
NC(=S)N1N=C(Nc2nc(-c3ccc(Cl)cc3)c[nH]2)C[C@@H]1c1ccc(Cl)cc1,inactive,inactive,inactive,inactive,inactive,6,inactive,inactive,inactive,inactive,6,7,inactive,,,,,,,,zone of inhibition (Aspergillus niger [14]): inactive
Cc1ccc(-c2c[nH]c(Nc3cc(-c4ccc(C)cc4)n(-c4nc(-c5ccc(C)cc5)cs4)n3)n2)cc1,,,,,,16,,,,,14,17,,14,17,12,13,13,16,17,zone of inhibition at 25 µg/disc (Staphylococcus aureus [1]): 12 mm; zone of inhibition at 25 µg/disc (Pseudomonas aeruginosa [7]): 6 mm; zone of inhibition at 50 µg/disc (Pseudomonas aeruginosa [8]): 7 mm; zone of inhibition at 100 µg/disc (Pseudomonas aeruginosa [9]): 10 mm
NC(=S)N1N=C(Nc2nc(-c3ccc(Cl)cc3)co2)C[C@@H]1c1ccc(Cl)cc1,inactive,inactive,inactive,inactive,inactive,,inactive,inactive,inactive,inactive,,,inactive,,,,,,,,growth inhibition (GI) (Bacillus subtilis [6]): inactive; growth inhibition (GI) (Klebsiella pneumoniae [11]): inactive; growth inhibition (GI) (Klebsiella pneumoniae [12]): inactive; zone of inhibition (Aspergillus niger [14]): inactive
Cc1ccc(-c2csc(NC3=NN(C(N)=S)[C@@H](c4ccc(C)cc4)C3)n2)cc1,inactive,inactive,inactive,inactive,inactive,,inactive,inactive,inactive,inactive,,,inactive,,,,,,,,growth inhibition (GI) (Bacillus subtilis [6]): inactive; growth inhibition (GI) (Klebsiella pneumoniae [11]): inactive; growth inhibition (GI) (Klebsiella pneumoniae [12]): inactive; zone of inhibition (Aspergillus niger [14]): inactive
Clc1ccc(-c2coc(Nc3cc(-c4ccc(Cl)cc4)n(-c4nc(-c5ccc(Cl)cc5)cs4)n3)n2)cc1,,,,,,21,,,,,19,22,,18,21,16,18,17,11,12,zone of inhibition at 25 µg/disc (Staphylococcus aureus [1]): 17 mm; zone of inhibition at 25 µg/disc (Pseudomonas aeruginosa [7]): 9 mm; zone of inhibition at 50 µg/disc (Pseudomonas aeruginosa [8]): 10 mm; zone of inhibition at 100 µg/disc (Pseudomonas aeruginosa [9]): 13 mm
Cc1ccc(-c2coc(Nc3cc(-c4ccc(C)cc4)n(C(N)=S)n3)n2)cc1,inactive,inactive,,inactive,,8,inactive,inactive,inactive,inactive,7,8,inactive,,6,,7,,,6,
Cc1ccc(-c2c[nH]c(NC3=NN(C(N)=S)[C@@H](c4ccc(C)cc4)C3)n2)cc1,inactive,inactive,inactive,inactive,inactive,,inactive,inactive,inactive,inactive,,,inactive,,,,,,,,growth inhibition (GI) (Bacillus subtilis [6]): inactive; growth inhibition (GI) (Klebsiella pneumoniae [11]): inactive; growth inhibition (GI) (Klebsiella pneumoniae [12]): inactive; zone of inhibition (Aspergillus niger [14]): inactive
Cc1ccc(-c2csc(Nc3cc(-c4ccc(C)cc4)n(C(N)=S)n3)n2)cc1,,,,,,14,inactive,,,,13,16,,13,15,10,12,11,12,13,zone of inhibition at 25 µg/disc (Staphylococcus aureus [1]): 11 mm; zone of inhibition at 50 µg/disc (Pseudomonas aeruginosa [8]): 6 mm; zone of inhibition at 100 µg/disc (Pseudomonas aeruginosa [9]): 8 mm
NC(=S)n1nc(Nc2nc(-c3ccccc3)cs2)cc1-c1ccccc1,,,,,,24,,,,,25,28,,25,26,21,22,23,17,19,zone of inhibition at 25 µg/disc (Staphylococcus aureus [1]): 22 mm; zone of inhibition at 25 µg/disc (Pseudomonas aeruginosa [7]): 12 mm; zone of inhibition at 50 µg/disc (Pseudomonas aeruginosa [8]): 15 mm; zone of inhibition at 100 µg/disc (Pseudomonas aeruginosa [9]): 17 mm
Cc1ccc(-c2coc(NC3=NN(C(N)=S)[C@@H](c4ccc(C)cc4)C3)n2)cc1,inactive,inactive,inactive,inactive,inactive,,inactive,inactive,inactive,inactive,,,inactive,,,,,,,,growth inhibition (GI) (Bacillus subtilis [6]): inactive; growth inhibition (GI) (Klebsiella pneumoniae [11]): inactive; growth inhibition (GI) (Klebsiella pneumoniae [12]): inactive; zone of inhibition (Aspergillus niger [14]): inactive
Cc1ccc(-c2coc(Nc3cc(-c4ccc(C)cc4)n(-c4nc(-c5ccc(C)cc5)cs4)n3)n2)cc1,inactive,,,,,9,inactive,inactive,inactive,,8,10,,6,8,6,8,6,6,8,
NC(=S)n1nc(Nc2nc(-c3ccc(Cl)cc3)cs2)cc1-c1ccc(Cl)cc1,,,,,,26,,,,,28,31,,26,29,22,25,26,20,22,zone of inhibition at 25 µg/disc (Staphylococcus aureus [1]): 24 mm; zone of inhibition at 25 µg/disc (Pseudomonas aeruginosa [7]): 14 mm; zone of inhibition at 50 µg/disc (Pseudomonas aeruginosa [8]): 16 mm; zone of inhibition at 100 µg/disc (Pseudomonas aeruginosa [9]): 18 mm
NC(=S)n1nc(Nc2nc(-c3ccc(Cl)cc3)co2)cc1-c1ccc(Cl)cc1,,,,,,19,,,,,17,20,,17,19,15,16,16,10,11,zone of inhibition at 25 µg/disc (Staphylococcus aureus [1]): 15 mm; zone of inhibition at 25 µg/disc (Pseudomonas aeruginosa [7]): 8 mm; zone of inhibition at 50 µg/disc (Pseudomonas aeruginosa [8]): 9 mm; zone of inhibition at 100 µg/disc (Pseudomonas aeruginosa [9]): 12 mm
NC(=S)N1N=C(Nc2nc(-c3ccccc3)c[nH]2)C[C@@H]1c1ccccc1,inactive,inactive,inactive,inactive,inactive,,inactive,inactive,inactive,inactive,,6,inactive,,,,,,,,growth inhibition (GI) (Bacillus subtilis [6]): inactive; growth inhibition (GI) (Klebsiella pneumoniae [11]): inactive; zone of inhibition (Aspergillus niger [14]): inactive
